Source: ChEMBL document CHEMBL1126060, “Spiropiperidines as high-affinity, selective sigma ligands” (J Med Chem, 1992)

biological target: D(2) dopamine receptor (Rattus norvegicus, UniProt P61169); experiment: In vitro for the binding affinity against dopamine receptor D2 by using [3H](-)-sulpiride as radioligand in rat striatum.; format: tissue-based
Method in brief: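 Displacement of [³H]-(-)-sulpiride from rat striatal homogenates. Values are reported as -log₁₀(IC₅₀), the mean of two to three independent determinations. Values without error limits are the mean of two independent experiments.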

D(2) dopamine receptor, sequence (P61169 whole entry): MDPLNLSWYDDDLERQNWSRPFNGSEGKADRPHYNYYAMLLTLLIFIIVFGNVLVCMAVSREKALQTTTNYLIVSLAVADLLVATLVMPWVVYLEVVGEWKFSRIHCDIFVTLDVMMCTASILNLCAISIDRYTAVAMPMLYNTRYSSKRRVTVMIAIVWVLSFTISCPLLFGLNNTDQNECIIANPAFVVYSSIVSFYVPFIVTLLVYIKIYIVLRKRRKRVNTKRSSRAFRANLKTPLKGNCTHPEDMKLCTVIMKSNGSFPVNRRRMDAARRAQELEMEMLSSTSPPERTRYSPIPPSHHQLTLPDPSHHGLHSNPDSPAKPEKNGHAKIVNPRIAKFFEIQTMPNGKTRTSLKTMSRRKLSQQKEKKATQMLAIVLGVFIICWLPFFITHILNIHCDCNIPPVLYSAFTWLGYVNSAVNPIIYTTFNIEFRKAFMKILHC

Row | IC50 [µM] | Structure (SMILES)
1 | 6.61 | c1ccc2c(c1)CCC21CCN(CC2CCCCC2)CC1
2 | 2.04 | CCCCCCN1CCC2(CCCc3ccccc32)CC1
3 | 0.12 | COc1ccc(CN2CCC3(CCCc4ccccc43)CC2)cc1
4 | 0.174 | Cc1ccc(CN2CCC3(CCCc4ccccc43)CC2)cc1
5 | 2.51 | CCCCN1CCC2(CCCCc3ccccc32)CC1
6 | 5.5 | CCCCCCN1CCC2(CCc3ccccc32)CC1
7 | 0.617 | COc1ccc(CN2CCC3(CCc4ccccc43)CC2)cc1
8 | 17 | CC(C)=CCN1CCC2(CCc3ccccc32)CC1
9 | 5.5 | CC(C)=CCN1CCC2(CCCc3ccccc32)CC1

Row | Structure (SMILES) | IC50 [µM]
10 | c1ccc2c(c1)CCCC21CCN(CC2CCCCC2)CC1 | 1.95
11 | c1ccc(CN2CCC3(CCCCc4ccccc43)CC2)cc1 | 3.72
12 | CCCCN1CCC2(CCc3ccccc32)CC1 | 3.98
13 | CCCCN1CCC2(CCCc3ccccc32)CC1 | 11
14 | c1ccc(CN2CCC3(CCc4ccccc43)CC2)cc1 | 0.891
